Test system: Fibroblast
Assay: Multiplex assay against human fibroblast
Assay type: toxicity, cell-based
Outline: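 Phenotypes for tubulin, mitochondrial mass and membrane permeability are expressed as per cents of healthy-nucleus cells. Cells were stained live at seeding with Hoechst33342, BioTracker Green Microtubule Cytoskeleton Dye, MitoTracker Red and Annexin V Alexa Fluor 680, then imaged after compound addition on a CQ1 microscope at 37°C and 5% CO2. Machine-learning gating in CellPathfinder separated Hoechst high-intensity objects from normal cells, divided normal cells by nuclear state (healthy, pyknosed, fragmented) and divided pyknosed cells into mitotic or apoptotic.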

[1] = 12 h, 1 µM, compound concentration 1 uM, replicate 1
[2] = 12 h, 1 µM, compound concentration 1 uM, replicate 2
[3] = 12 h, 10 µM, compound concentration 10 uM, replicate 1
[4] = 12 h, 10 µM, compound concentration 10 uM, replicate 2
[5] = 24 h, 1 µM, compound concentration 1 uM, replicate 1
[6] = 24 h, 1 µM, compound concentration 1 uM, replicate 2
[7] = 24 h, 10 µM, compound concentration 10 uM, replicate 1
[8] = 24 h, 10 µM, compound concentration 10 uM, replicate 2
[9] = 48 h, 1 µM, compound concentration 1 uM, replicate 1
[10] = 48 h, 1 µM, compound concentration 1 uM, replicate 2
[11] = 48 h, 10 µM, compound concentration 10 uM, replicate 1
[12] = 48 h, 10 µM, compound concentration 10 uM, replicate 2

CC(Cc1ccc(O)c(O)c1)C(C)Cc1ccc(O)c(O)c1 (stereo not drawn) [NORDIHYDROGUAIARETIC ACID]
Population Apoptotic (%) [1]: 66% | Population Fragmented Nuclei (%) [1]: 19% | Population Healthy Nuclei (%) [1]: 50% | Population Hoechst High Intensity Objects (%) [1]: 5% | Population Membrane Permeable-Phenotype (%) [1]: 19% | Population Mitochondria Different-Phenotype (%) [1]: 4% | Population Mitotic Cells (%) [1]: 33% | Population Normal (%) [1]: 94% | Population Pyknosed Nuclei (%) [1]: 29% | Population Tubulin-Different-Phenotype (%) [1]: 19% | Total Cell Count [1]: 170 | Population Apoptotic (%) [2]: 0% | Population Fragmented Nuclei (%) [2]: 3% | Population Healthy Nuclei (%) [2]: 93% | Population Hoechst High Intensity Objects (%) [2]: 15% | Population Membrane Permeable-Phenotype (%) [2]: 0% | Population Mitochondria Different-Phenotype (%) [2]: 1% | Population Mitotic Cells (%) [2]: 100% | Population Normal (%) [2]: 84% | Population Pyknosed Nuclei (%) [2]: 3% | Population Tubulin-Different-Phenotype (%) [2]: 25% | Population Apoptotic (%) [3]: 87% | Population Fragmented Nuclei (%) [3]: 19% | Population Healthy Nuclei (%) [3]: 46% | Population Hoechst High Intensity Objects (%) [3]: 14% | Population Membrane Permeable-Phenotype (%) [3]: 18% | Population Mitochondria Different-Phenotype (%) [3]: 6% | Population Mitotic Cells (%) [3]: 12% | Population Normal (%) [3]: 85% | Population Pyknosed Nuclei (%) [3]: 33% | Population Tubulin-Different-Phenotype (%) [3]: 13% | Population Apoptotic (%) [4]: 0% | Population Fragmented Nuclei (%) [4]: 2% | Population Healthy Nuclei (%) [4]: 91% | Population Hoechst High Intensity Objects (%) [4]: 6% | Population Membrane Permeable-Phenotype (%) [4]: 2% | Population Mitochondria Different-Phenotype (%) [4]: 10% | Population Mitotic Cells (%) [4]: 100% | Population Normal (%) [4]: 93% | Population Pyknosed Nuclei (%) [4]: 5% | Population Tubulin-Different-Phenotype (%) [4]: 38% | Total Cell Count [4]: 70 | Population Apoptotic (%) [5]: 50% | Population Fragmented Nuclei (%) [5]: 20% | Population Healthy Nuclei (%) [5]: 63% | Population Hoechst High Intensity Objects (%) [5]: 6% | Population Membrane Permeable-Phenotype (%) [5]: 22% | Population Mitochondria Different-Phenotype (%) [5]: 3% | Population Mitotic Cells (%) [5]: 50% | Population Normal (%) [5]: 93% | Population Pyknosed Nuclei (%) [5]: 16% | Population Tubulin-Different-Phenotype (%) [5]: 25% | Total Cell Count [5]: 165 | Population Apoptotic (%) [6]: 0% | Population Fragmented Nuclei (%) [6]: 2% | Population Healthy Nuclei (%) [6]: 94% | Population Hoechst High Intensity Objects (%) [6]: 7% | Population Membrane Permeable-Phenotype (%) [6]: 0% | Population Mitochondria Different-Phenotype (%) [6]: 8% | Population Mitotic Cells (%) [6]: 100% | Population Normal (%) [6]: 92% | Population Pyknosed Nuclei (%) [6]: 2% | Population Tubulin-Different-Phenotype (%) [6]: 23% | Population Apoptotic (%) [7]: 87% | Population Fragmented Nuclei (%) [7]: 18% | Population Healthy Nuclei (%) [7]: 62% | Population Hoechst High Intensity Objects (%) [7]: 17% | Population Membrane Permeable-Phenotype (%) [7]: 7% | Population Mitochondria Different-Phenotype (%) [7]: 5% | Population Mitotic Cells (%) [7]: 12% | Population Normal (%) [7]: 82% | Population Pyknosed Nuclei (%) [7]: 19% | Population Tubulin-Different-Phenotype (%) [7]: 7% | Population Apoptotic (%) [8]: 16% | Population Fragmented Nuclei (%) [8]: 2% | Population Healthy Nuclei (%) [8]: 90% | Population Hoechst High Intensity Objects (%) [8]: 5% | Population Membrane Permeable-Phenotype (%) [8]: 1% | Population Mitochondria Different-Phenotype (%) [8]: 9% | Population Mitotic Cells (%) [8]: 83% | Population Normal (%) [8]: 94% | Population Pyknosed Nuclei (%) [8]: 7% | Population Tubulin-Different-Phenotype (%) [8]: 61% | Population Apoptotic (%) [9]: 60% | Population Fragmented Nuclei (%) [9]: 20% | Population Healthy Nuclei (%) [9]: 75% | Population Hoechst High Intensity Objects (%) [9]: 8% | Population Membrane Permeable-Phenotype (%) [9]: 25% | Population Mitochondria Different-Phenotype (%) [9]: 0% | Population Mitotic Cells (%) [9]: 40% | Population Normal (%) [9]: 91% | Population Pyknosed Nuclei (%) [9]: 3% | Population Tubulin-Different-Phenotype (%) [9]: 16% | Total Cell Count [9]: 162 | Population Apoptotic (%) [10]: 66% | Population Fragmented Nuclei (%) [10]: 25% | Population Healthy Nuclei (%) [10]: 70% | Population Hoechst High Intensity Objects (%) [10]: 20% | Population Membrane Permeable-Phenotype (%) [10]: 17% | Population Mitotic Cells (%) [10]: 33% | Population Normal (%) [10]: 80% | Population Pyknosed Nuclei (%) [10]: 4% | Population Tubulin-Different-Phenotype (%) [10]: 21% | Total Cell Count [10]: 90 | Population Apoptotic (%) [11]: 92% | Population Fragmented Nuclei (%) [11]: 33% | Population Healthy Nuclei (%) [11]: 52% | Population Hoechst High Intensity Objects (%) [11]: 15% | Population Membrane Permeable-Phenotype (%) [11]: 6% | Population Mitotic Cells (%) [11]: 7% | Population Normal (%) [11]: 84% | Population Pyknosed Nuclei (%) [11]: 14% | Population Tubulin-Different-Phenotype (%) [11]: 0% | Population Apoptotic (%) [12]: 100% | Population Fragmented Nuclei (%) [12]: 20% | Population Healthy Nuclei (%) [12]: 77% | Population Hoechst High Intensity Objects (%) [12]: 11% | Population Membrane Permeable-Phenotype (%) [12]: 9% | Population Mitochondria Different-Phenotype (%) [12]: 0% | Population Mitotic Cells (%) [12]: 0% | Population Normal (%) [12]: 88% | Population Pyknosed Nuclei (%) [12]: 1% | Population Tubulin-Different-Phenotype (%) [12]: 2%

— ChEMBL document CHEMBL4689842, “EUbOPEN Chemogenomics Library wave 1” (2021)
